From ChEMBL document CHEMBL4823325, “Synthesis of Benzoazepine Derivatives via Azide Rearrangement and Evaluation of Their Antianxiety Activities” (ACS Med Chem Lett, 2021)
pIC50: −log10 of the molar value. Active and inactive are the calls of the source. No cut-off for these calls is given here.

What was measured:
HEK293 = experiment: Cytotoxicity against human HEK293 cells assessed as reduction in cell viability measured after 24 hrs by MTT assay; type: cell-based; details: HEK293, 24 h
Rattus norvegicus [1] = experiment: Induction of hyperlocomotor activity in restraint stress induced anxiety Wistar rat model assessed as increase in total lines crossed at 2 mg/kg, po measured after 30 mins by open field test; type: functional, organism-based
Method in brief: (§1)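 Restraint stress was applied by immobilization in a plastic restrainer for 2 h/day over 14 days. Rats received 2 mg/kg 30 min before the open field test, six per group. Inner zone time was scored as the anxiety measure and the number of total lines crossed as locomotor activity. Groups were compared with nonstressed vehicle and stressed vehicle groups.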

Rattus norvegicus [2] = experiment: Anxiolytic activity in restraint stress induced anxiety Wistar rat model assessed as increase in time spent in open arm at 2 mg/kg, po measured after 30 mins by elevated plus maze test; type: functional, organism-based
Method in brief: (§2)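 Rats were stressed by immobilization in a plastic restrainer for 2 h/day for 14 days. Test compounds were given at 2 mg/kg 30 min before the elevated plus maze, six rats per group. Read-outs were percent open arm entry, percent open arm time and anxiety index (higher index means more anxiety). Groups were compared with nonstressed vehicle and stressed vehicle groups.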

[3] = Effect on locomotor activity in normal Wistar rat assessed as effect on total open arm entry at 2 mg/kg, po measured after 30 mins by elevated plus maze test; details: in vivo, 0.5 h
Rattus norvegicus [4] = experiment: Anxiolytic activity in restraint stress induced anxiety Wistar rat model assessed as increase in open arm entry at 2 mg/kg, po measured after 30 mins by elevated plus maze test; type: functional, organism-based; method in brief: as §2
Rattus norvegicus [5] = experiment: Anxiolytic activity in restraint stress induced anxiety Wistar rat model assessed as decrease in anxiety index at 2 mg/kg, po measured after 30 mins by elevated plus maze test; type: functional, organism-based; method in brief: as §2
Rattus norvegicus [6] = experiment: Anxiolytic activity in restraint stress induced anxiety Wistar rat model assessed as increase in time spent in inner zone at 2 mg/kg, po measured after 30 mins by open field test; type: functional, organism-based; method in brief: as §1
Rattus norvegicus [7] = experiment: Anxiolytic activity in restraint stress induced anxiety Wistar rat model assessed as decrease in time spent in outer zone at 2 mg/kg, po measured after 30 mins by open field test; type: functional, organism-based
Method in brief: (§3)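 Open field test in rats stressed by immobilisation in a plastic restrainer for 2 h/day for 14 days, with non-stressed controls. Animals received 2 mg/kg acutely 30 min before testing, six rats per group. Readouts were inner zone time, outer zone time, total lines crossed (locomotion) and rearing (exploration).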

Rattus norvegicus [8] = experiment: Anxiolytic activity in restraint stress induced anxiety Wistar rat model assessed as decrease in rearing behaviour at 2 mg/kg, po measured after 30 mins by open field test; type: functional, organism-based; method in brief: as §3

With `COc1ccc2c(c1)Cc1cccc(F)c1NC2` the pIC50 (HEK293) was 5.21.

For `COc1ccc2c(c1)Cc1ccc(OC)cc1NC2`, the pIC50 (HEK293) was 5.96.

`COc1ccc2c(c1)Cc1cc3c(cc1NC2)OCO3` gave a pIC50 (HEK293) of 4.84.

In the case of `Fc1cccc2c1NCc1ccc(Oc3ccccc3)cc1C2`, the Activity (Rattus norvegicus [1]) was “Active”, the Activity (Rattus norvegicus [2]) was “Active” and the Activity [3] was “Non-Toxic”. For the same compound, the Activity (Rattus norvegicus [4]) was “Active”, the Activity (Rattus norvegicus [5]) was “Active” and the pIC50 (HEK293) was 4.86. The Activity (Rattus norvegicus [6]) was “Active”.

Compound `COc1ccc2c(c1)NCc1ccc(Oc3ccccc3)cc1C2` has a pIC50 (HEK293) of 5.67.

Compound `COc1cc2c(c(OC)c1)CNc1ccccc1C2` has a pIC50 (HEK293) of 5.19.

For `COc1ccc2c(c1)Cc1cc(F)ccc1NC2`, the Activity (Rattus norvegicus [1]) was “Active”, the Activity (Rattus norvegicus [2]) was “Active” and the Activity [3] was “Non-Toxic”. For the same compound, the Activity (Rattus norvegicus [4]) was “Active”, the Activity (Rattus norvegicus [5]) was “Active” and the pIC50 (HEK293) was 6.80. The Activity (Rattus norvegicus [6]) was “Active”.

Work on `COc1ccc2c(c1)Cc1cc(Cl)ccc1NC2` yielded a pIC50 (HEK293) of 5.64.

In the case of `COc1ccc2c(c1)Cc1ccc(Cl)cc1NC2`, the Activity (Rattus norvegicus [1]) was “Active”, the Activity (Rattus norvegicus [2]) was “Active” and the Activity [3] was “Non-Toxic”. For the same compound, the Activity (Rattus norvegicus [4]) was “Active”, the Activity (Rattus norvegicus [5]) was “Active” and the pIC50 (HEK293) was 4.90. The Activity (Rattus norvegicus [6]) was “Active”.

In the case of `Clc1ccc2c(c1)NCc1ccc(Oc3ccccc3)cc1C2`, the Activity (Rattus norvegicus [1]) was “Active”, the Activity (Rattus norvegicus [2]) was “Active” and the Activity [3] was “Non-Toxic”. The Activity (Rattus norvegicus [4]) was “Active”, the Activity (Rattus norvegicus [5]) was “Active” and the pIC50 (HEK293) was 4.85. For the same compound, the Activity (Rattus norvegicus [6]) was “Active”.

In the case of `COc1ccc2c(c1)CCc1ccccc1NC2`, the pIC50 (HEK293) was 4.85.

With `COc1ccc2c(c1)Cc1ccccc1NC2` the Activity (Rattus norvegicus [1]) was “Active”, the Activity (Rattus norvegicus [2]) was “Active” and the Activity [3] was “Non-Toxic”. For the same compound, the Activity (Rattus norvegicus [4]) was “Active”, the Activity (Rattus norvegicus [5]) was “Active” and the pIC50 (HEK293) was 4.18. The Activity (Rattus norvegicus [6]) was “Active”.

In the case of `CN1C(=O)CN=C(c2ccccc2)c2cc(Cl)ccc21` [DIAZEPAM], the Activity (Rattus norvegicus [7]) was “Active”, the Activity (Rattus norvegicus [8]) was “Active” and the Activity (Rattus norvegicus [1]) was “Active”. The Activity (Rattus norvegicus [2]) was “Active”, the Activity (Rattus norvegicus [4]) was “Active” and the Activity (Rattus norvegicus [5]) was “Active”. For the same compound, the pIC50 (HEK293) was 4.06 and the Activity (Rattus norvegicus [6]) was “Active”.

Compound `c1ccc(Oc2ccc3c(c2)Cc2ccccc2NC3)cc1` has a pIC50 (HEK293) of 5.35.

For `COc1ccc2c(c1)Cc1c(F)cccc1NC2`, the pIC50 (HEK293) was 6.11.
